Results on 96 compounds are retold here after ChEMBL document CHEMBL4513216, “Probing the Open Global Health Chemical Diversity Library for Multistage-Active Starting Points for Next-Generation Antimalarials” (ACS Infect Dis, 2020).

A short description of the series: Toxicity liver stage against HepG2, at 10uM. The series is classed as cell-based. To be noted: human, HepG2-A16-CD81EGFP cells; read-out: INHIBITION
More on the design: test concentration 10 uM, cell line HepG2-A16-CD81EGFP. A digest of the protocol: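 Uninfected HepG2-A16-CD81EGFP cells, 3 × 10^3 per well, 1536-well, plated on prespotted compound at 10 μM final, parasite-free screening media added to match infected plates; puromycin 10 μM positive, DMSO 0.5% negative; run in parallel with 48 h PbLuc assay at 37 °C, 5% CO2; viability by CellTiter-Glo luminescence, normalized to controls.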
Consider `Cc1cc(C2CCCN2CCCc2nc3ccccc3o2)on1` (stereo unspecified), for which the cytotoxicity at 10 µM is -5.58%. As for `COCC(=O)Nc1ccc(-c2noc([C@@H]3CCCN3)n2)cn1`, the figure is -1.16%. As for `CC(C)NC(=O)NC[C@H]1OC[C@@H](NCc2ccncc2)[C@@H]1O`, the figure is -4.07%. The result for `C[C@@H](NC(=O)c1cccn1C)c1c(-c2ccc(Cl)cc2)noc1C(=O)O` reads 3%; that for `Cn1nnc(NCc2ccc(OCc3ccc(Cl)cc3)cc2)n1`, -2.56%.

`CC(C)(C)S(=O)(=O)c1ccc(N2CCN(c3ccccn3)CC2)nn1`: the cytotoxicity at 10 µM was -3.3%.

Take `COCCNC(=O)NCCS(=O)(=O)N1CCN(c2cccc(C)c2)CC1`: the cytotoxicity at 10 µM was found to be 4.31%. As for `CCS(=O)(=O)N1CCC2(CC1)CN(C(=O)N(C)C)Cc1ccccc12`, the cytotoxicity at 10 µM was 2.67%. As for `Cc1cccc(CN2CCCC23CCNC3)n1` (stereo unspecified), the figure is 4.82%.

With `CCOCC(=O)N1CCC2(CC1)CN(Cc1cccnc1)C(=O)CO2`, the cytotoxicity at 10 µM is -0.125%. `COc1ccc(CN2CCO[C@H]3CN(C(=O)C4CC4)CC[C@H]3C2=O)cc1`: the cytotoxicity at 10 µM was -147%. On to `O=C(NC1CCC1)C1CCC2(CN(C(=O)c3ccco3)C2)O1` (stereo unspecified), for which the cytotoxicity at 10 µM was -144%. The result for `CCN(CC)Cc1cnc2n1CCN(C1CCOC1)CC2` (stereo unspecified) reads -146%; that for `CCOCC1CN(Cc2ccco2)Cc2ccnn2C1` (stereo unspecified), -149%; that for `Cc1ccoc1C(=O)N1CCc2ncnc(-c3cnn(C)c3)c2CC1`, 16.9%.

With `COc1cc(CCO)c(OC)c2c1OCO2`, the cytotoxicity at 10 µM is -5.6%. For the compound `O=C(NC1CCCC1)c1cc(Sc2ncccn2)ccn1`, the cytotoxicity at 10 µM was -12.3%. The result for `Clc1ccc(CN(CCN2CCOCC2)Cc2cccnc2)c(Cl)c1` reads -4.25%. In the case of `CC(NC(=O)c1cnccn1)c1nnc2ccccn12` (stereo unspecified), the cytotoxicity at 10 µM was 5.1%. As for `Cc1cnn(-c2ccc(S(=O)(=O)N(C)CC(F)F)cc2F)c1`, the figure is 9.75%. As for `CC1(C)COCCN1C(=O)CCc1nc(-c2ccc(Cl)cc2)no1`, the figure is 25.4%; as for `CCCc1c(C(=O)N2CCN(c3ncccn3)CC2)cnn1C`, 3.38%; as for `O=C(CNc1nc(C2CC2)ns1)N1CCc2sccc2C1`, 17.3%. As for `COc1cc(CO)ccc1OCc1nc(C(C)C)no1`, the cytotoxicity at 10 µM is 6.3%.

As to `COC(=O)c1cccc(S(=O)(=O)Nc2ncc(C)s2)c1`, the cytotoxicity at 10 µM came to 0.158%. For the compound `Cc1ncncc1C(=O)N1CCCN(Cc2nccn2C(C)C)CC1`, the cytotoxicity at 10 µM turned out to be 5.79%. As to `Cc1ccc(-c2nnn(CCN3C(=O)CCC3=O)n2)cc1`, the cytotoxicity at 10 µM was determined as 1.33%. The result for `CCN(CC(C)C#N)C(=O)CNc1ccc(F)c(C)c1` (stereo unspecified) reads 17.5%; that for `Cc1nnc(NC(=O)N2CCC(N3CCCCC3)CC2)s1`, 7.15%; that for `CS(=O)(=O)c1cccc(S(=O)(=O)NC(=O)c2cscn2)c1`, 1.33%. As for `COCCN(CCOC)C(=O)c1ccn(-c2ccccc2Cl)n1`, the figure is -1.59%. As for `CCOC(=O)N(C)C1CCN(Cc2ccsc2)CC1`, the figure is -0.572%; as for `CCc1nnc2n1CCN(C(=O)C(C)Oc1ccc(C#N)cc1)C2` (stereo unspecified), -7.04%; as for `CCN(CC)C(=O)CS(=O)(=O)c1cc(OC)c(OC)cc1C`, -2.58%.

`CC(NC(=O)NCc1cccc(CN2CCCC2)c1)c1nccs1` (stereo unspecified): the cytotoxicity at 10 µM was -7.43%. `Cc1nonc1NC(=O)C1SCCc2sccc21` (stereo unspecified): the cytotoxicity at 10 µM was -2.82%. As for `Cn1nc2c(cc1=O)CN(CC(=O)Nc1nncs1)CC2`, the figure is -9.55%; as for `CC(C)NC(=O)CCNC(=O)Nc1cccc(-c2nccn2C)c1`, -1.39%. As for `CC(C)c1cnc(CN(C)C2CCN(CCc3ccncc3)C2)o1` (stereo unspecified), the figure is -0.296%. The result for `Cc1csc(C2CCCCN2C(=O)Cn2cncn2)n1` (stereo unspecified) reads -0.0679%. With `OCC(O)CSCc1nnc(-c2ccc(Cl)cc2)o1` (stereo unspecified), the cytotoxicity at 10 µM came out at 10.8%. On to `Cc1cccn2cc(CN3CCCC(c4noc(C5CC5)n4)C3)nc12` (stereo unspecified), for which the cytotoxicity at 10 µM is 2.29%. In the case of `CN(Cc1ccco1)C(=O)NCC(c1cccs1)N(C)C` (stereo unspecified), the cytotoxicity at 10 µM amounted to 4.38%.

For `O=C(Cc1cnn(-c2ccccc2)n1)NC1CCOCC1`, the cytotoxicity at 10 µM was -9.72%. As for `CCC1CN(C(=O)c2[nH]nc(C)c2Br)CCO1` (stereo unspecified), the cytotoxicity at 10 µM is -3.22%.

`CC(C)CC(C(=O)N(C)Cc1ncnn1C)N1CCCCC1=O` (stereo unspecified): the cytotoxicity at 10 µM was -0.159%. The result for `O=c1[nH]nc(CNc2ncc(Br)cn2)[nH]1` reads -5.12%; that for `CCC(C)NC(=O)CS(=O)(=O)Cc1cc(C)ccc1C` (stereo unspecified), -3.06%.

On to `CC(=O)N(C)Cc1cccc(NC(=O)N(C)Cc2nccs2)c1`, for which the cytotoxicity at 10 µM is -6.77%. As for `CC(C)CNC(=O)CSc1nnc(OC(C)C)s1`, the figure is 1.97%; as for `Cc1nn(CCO)c(C)c1CNC1CCC(C)(C)c2ccccc21` (stereo unspecified), -3.34%; as for `NC(=O)c1cncc(N2CCN(Cc3cccc4nsnc34)CC2)n1`, 8.15%. As for `COCc1ncc(CN2CCC3(CCNC(=O)CC3)CC2)cn1`, the figure is -147%. With `COc1ccccc1[C@@H]1CN(Cc2c(C)noc2C)C[C@H]1C(=O)O`, the cytotoxicity at 10 µM was -9.94%. `CN(C)CC1(O)CCCN(C(=O)CCn2cc(Cl)cn2)C1` (stereo unspecified): the cytotoxicity at 10 µM is -138%. The result for `CC(C)N1CCCC(C(=O)NCc2noc(Cc3ccccc3)n2)C1` (stereo unspecified) reads -1.49%. The result for `CN(Cc1cnccn1)CC1CCOc2ccccc2C1` (stereo unspecified) reads -3.75%; that for `COc1cccc(Cl)c1C(C(=O)O)N1CCC(Cn2cccn2)CC1` (stereo unspecified), -12.5%; that for `CC(C)C1CN(c2nccc(N)n2)CCC(=O)N1Cc1ccc(F)cc1` (stereo unspecified), -5.04%. The result for `Cc1nn(C)c2nc(N3CCNC(=O)C3C(C)C)sc12` (stereo unspecified) reads -10%; that for `COc1ccccc1CN1C(=O)O[C@@H]2CN(Cc3cccc(C)n3)C[C@@H]21`, 2.64%; that for `CN(C)C(=O)c1ccc2c(c1)N(C)C(CC(=O)NCCOCCO)CO2` (stereo unspecified), -7.96%.

As to `COc1ccc(CCN)cc1-c1ccc(S(C)(=O)=O)cc1`, the cytotoxicity at 10 µM was -6.23%.

Take `Cc1nccc(-c2ccccc2)c1C(=O)N1CCC2(CC(=O)NC2=O)C1` (stereo unspecified): the cytotoxicity at 10 µM is -2.12%. Take `CCn1cc(C(=O)N2CCCC3(CCC(=O)N(CCC(C)C)C3)C2)cn1` (stereo unspecified): the cytotoxicity at 10 µM was -1.19%. As for `Cc1n[nH]c(C)c1CC(=O)N1CCCN(C)C2(CCN(C)CC2)C1`, the figure is 11.7%; as for `CCc1ccc2nc(NCCOCCO)cc(C)c2c1`, -2.78%; as for `Cc1nn(C)c2ncnc(N3CCCC(OCc4ccccn4)C3)c12` (stereo unspecified), 7.96%.

Regarding `O=C(O)C1(O)CCN(c2ccnc3c(C(F)(F)F)cccc23)CC1`, the cytotoxicity at 10 µM was 5.56%. As for `CCC1c2cccn2CCN1C(=O)c1ccno1` (stereo unspecified), the figure is -8.58%. The result for `COc1ncccc1NC(=O)N(Cc1ccccn1)C1CC1` reads 9.11%; that for `Cc1cc(CN(C)CC(c2cccs2)N2CCOCC2)on1` (stereo unspecified), 0.049%; that for `Cc1nc(C)n(CC2CCCN(Cc3ccc4c(c3)OCCO4)C2)n1` (stereo unspecified), -18.9%. As for `O=C(NCc1nn(-c2ccccc2)c2c1CCC2)N1CCCC(O)C1` (stereo unspecified), the figure is -10.2%.

Take `O=C(NCCOC1CCCC1)c1ccc(-c2ccco2)[nH]c1=O`: the cytotoxicity at 10 µM was -20%. The result for `CN1CCC/C1=N\S(=O)(=O)c1ccc(NC(=O)c2ccsc2)cc1` reads 6.49%; that for `CCc1nc(C)c(C(=O)N2CCCN(Cc3cnn(C)c3)CC2)s1`, -2.41%; that for `CC(C)(C)NCc1ccc(OCc2ccc3c(c2)OCCO3)cc1`, 1.99%. As for `CNC(=O)[C@@H](c1ccccc1F)N1CCC[C@H]1C(=O)NC1CCCC1`, the cytotoxicity at 10 µM was 0.344%. For the compound `COCC(=O)N1CCN(Cc2cccnc2)c2ncccc2C1`, the cytotoxicity at 10 µM was 10.2%. With `COc1cccc(CN2CCC3(CC2)CCN(C(=O)[C@@H]2CCCO2)C3)c1`, the cytotoxicity at 10 µM turned out to be 0.523%. Take `CC(=O)N1Cc2nccn2CC(CNC(=O)c2cccnc2)C1` (stereo unspecified): the cytotoxicity at 10 µM was -146%. The result for `c1cncc(-c2ncnc3c2CCN(Cc2cccs2)CC3)c1` reads 19.9%; that for `O=C(C1CCC1)N1CCO[C@H]2[C@H](OCCCn3cccn3)CC[C@@H]21`, 16.7%. Regarding `O=C(NC1CC1)[C@@H]1CCO[C@@H]2CCN(C3CCOCC3)C[C@H]21`, the cytotoxicity at 10 µM is -9.99%. Take `CCc1ncnc2c1CCN(C(=O)c1ccncc1F)CC2`: the cytotoxicity at 10 µM is -88.5%.

On to `Cc1ccsc1C(=O)N1CC[C@H]2CO[C@H](CN(C)C)[C@H]2C1`, for which the cytotoxicity at 10 µM was found to be 2.93%. Consider `CN(Cc1ccco1)C[C@@H]1OC[C@H]2CN(Cc3nccs3)CC[C@H]21`, for which the cytotoxicity at 10 µM was -5.46%.

Turning to `Cn1nnc2c1CCN(Cc1ccco1)C2COCc1ccccc1` (stereo unspecified), the cytotoxicity at 10 µM was -133%. Consider `CNCC(=O)N1CC(c2cc(Nc3nc(C)cs3)nc(C)n2)C1`, for which the cytotoxicity at 10 µM is -21.2%.

For the compound `CC(C)CCN1C[C@@H]2OCCN(c3ncc(F)cn3)[C@@H]2C1`, the cytotoxicity at 10 µM turned out to be 4.91%. For the compound `Cn1cc(CN2CC[C@@H]3[C@H]2CCC(=O)N3c2ccccc2)cn1`, the cytotoxicity at 10 µM worked out at 7.42%. Turning to `Cc1ncsc1CN1C[C@@H]2COC[C@]2(CNC(=O)c2ccccc2)C1`, the cytotoxicity at 10 µM is -2.39%.

With `Cc1cccc(CN2CCn3cc(Cn4cccn4)nc3C2)n1`, the cytotoxicity at 10 µM stood at 3.27%. The result for `COCC1CC2(CCN(Cc3nccn3C)CC2)CN1c1ncccn1` (stereo unspecified) reads 5.1%; that for `CCc1cnc(N2C[C@@H]3C[C@H](C(=O)N(C)C)[C@H](C2)O3)nc1`, -12.1%.
